Only some compounds are listed: those with a hit (about 3.7% of all), similar ones and a draw of the others.
MC4R barr agon: human MC4R agonism via beta-arrestin | 0.98% of 360,000 active | activation, % at 8.9 µM | U2OS MC4R beta-arrestin complementation, luminescence; percent of melanotan II response, DMSO zero;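 active = activation above a per-plate cutoff, the mean activation of sample wells on that plate plus 3 SD, cut at about 8% in these data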
Myeloid diff MLP: myeloid differentiation induction. 1% of 360,000 active. ER-HoxA9 myeloid progenitors, lysozyme-GFP differentiation, flow cytometry. AID 624256. calls only at 10 µM;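 active = normalized GFP-positive differentiation at or above the plate's own cutoff, the solvent-only control mean plus 3 SD; inconclusive = no clear call, values can overlap the other calls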;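 also: cells exposed to compound for four days before flow analysis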
Exocytosis inh: lytic granule exocytosis inhibition; inhibition, % at 10 µM; TALL-104 LAMP-1 surface exposure, flow cytometry; cells stimulated with thapsigargin and PMA; 0.66% of 360,000 active;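 active = inhibition above about 55%, limit read from the data; inconclusive = no clear call, values can overlap the other calls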
EBI2 antag: EBI2 (human) antagonism. P32249. EBI2 beta-arrestin recruitment, luminescence, 7a,25-OHC stimulated. 0.81% of 360,000 active. AID 651636. inhibition, % at 5 µM; in the data active = inhibition above about 38%;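 also: enzyme fragment complementation signal reports receptor beta-arrestin coupling in cells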
Target sequence (P32249 whole entry, looked up, the tested form may be a part): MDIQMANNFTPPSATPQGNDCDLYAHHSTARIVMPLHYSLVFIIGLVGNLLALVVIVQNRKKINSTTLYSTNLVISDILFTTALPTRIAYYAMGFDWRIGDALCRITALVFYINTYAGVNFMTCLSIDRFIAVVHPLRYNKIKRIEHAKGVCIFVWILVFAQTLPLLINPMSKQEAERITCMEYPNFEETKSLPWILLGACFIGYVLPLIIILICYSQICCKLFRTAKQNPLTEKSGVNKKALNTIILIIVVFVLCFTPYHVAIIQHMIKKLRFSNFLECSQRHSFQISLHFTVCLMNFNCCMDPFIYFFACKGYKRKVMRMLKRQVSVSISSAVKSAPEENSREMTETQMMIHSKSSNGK
MC4R antagonist: blocks human MC4R cAMP signaling | P32245 | MC4R-expressing cells, MTII-stimulated cAMP, LANCE TR-FRET | inhibition, % at 6.5 µM | 0.48% of 360,000 active;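 active = inhibition above its plate's cutoff, the mean of tested wells on that plate plus 3 SD, cut at about 29% in these data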
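material = U2OS cells stably expressing human melanocortin 4 receptor (MC4R) | also added = Melanotan II challenge | dosing = single nominal compound dose of 6.5 µM | detection = TR-FRET with Eu-cAMP and labeled anti-cAMP, 671 nm | replication = singlicate | timing = compound 30 min, challenge 1 h, detection 1 h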
Numbers stand for hits; 0 = inactive; ? = inconclusive; - = not tested or not shown; + = active, no number; ! = a repeat was not active.

SMILES	MC4R barr agon	Myeloid diff MLP	Exocytosis inh	EBI2 antag	MC4R antagonist
O=C(NCCSCc1ccccc1)c1ccccc1	0	0	0	0	0
N#C/C(=C/c1ccc(-c2ccccc2)o1)c1nc(-c2cccs2)cs1	0	+	0	0	0
CC(=O)c1ccc([N+](=O)[O-])c(CS(=O)(=O)c2ccc(Cl)cc2)c1	0	0	0	0	0
CC(C)C(=O)N1CCC1(C)C(=O)NCc1ccc(F)cc1Cl (stereo not drawn)	0	0	0	0	0
CCN(CC)C(=O)C1CCN(S(=O)(=O)c2c(C)noc2/C=C/c2cccc(C)c2)CC1	0	+	0	0	0
O=C(Cc1ccc(Cl)cc1Cl)NC1CCCCCC1	0	+	0	0	0
COc1ccccc1OCC(=O)Nc1ccc(Cl)cc1	0	0	0	0	0
O=C(Nc1cccc(S(=O)(=O)N2CCCCC2)c1)C1CCN(C(=O)c2ccc(Cl)cc2)CC1	0	0	0	0	0
CCCNC(=O)C1(C)CCN1C(=O)c1ccc(C(C)(C)C)cc1 (stereo not drawn)	0	0	0	0	0
Fc1ccccc1-c1nc(NCc2ccco2)c2ccccc2n1	0	0	0	0	0
COc1ccccc1C(=O)Nc1ccnn1C1CCN(C/C=C/c2ccc(F)cc2)CC1	0	+	0	0	0
Cc1nn(CC(=O)Nc2ccc3c(c2)CCC3)c(C)c1[N+](=O)[O-]	0	0	0	0	0
C/C(Cl)=C\Cn1c(NCCc2ccccc2)nc2c1c(=O)n(C)c(=O)n2C	0	+	0	0	0
CCCc1nc(SCC(=O)N2CCC(Cc3ccccc3)CC2)c2c(=O)n(C)c(=O)n(C)c2n1	0	+	0	0	0
Cc1ccccc1[C@H](NC1c2ccccc2C=Cc2ccccc21)P(=O)(c1ccccc1)c1ccccc1	-	0	0	0	-
COc1ccc(CN2CCC(n3nccc3NC(=O)C3CC3)CC2)cc1O	0	0	0	0	0
CS(=O)(=O)c1ccc(S(=O)CC(=O)OCc2ccccc2)c([N+](=O)[O-])c1 (stereo not drawn)	0	?	97	41	0
CCN(CC)C(=O)C1=C(C)N(CCCOC)C(=O)C(CC(=O)NC(c2ccccc2)c2ccccc2)C1 (stereo not drawn)	0	0	0	0	0
CCOc1ccc(C(=O)CCC(=O)NCC(=O)Nc2ccc(F)c(F)c2F)cc1	0	0	0	0	0
O=C1NC2(CCCCCC2)C(=O)N1Cc1ccccc1	0	0	0	0	0
S=C(NCc1ccc(Cl)cc1)Nc1ccccc1	0	0	0	0	0
O=C1NC[C@H](CCCCN2C[C@H](Cc3ccccc3)N(CC3CCCCC3)C(=O)C2=O)N(CC2CCCCC2)C1=O	-	0	0	0	-
CCCCn1c(/C=N/Nc2nc3ccccc3[nH]2)nc2ccccc21	0	+	0	0	0
O=C(CN1CCN(S(=O)(=O)c2ccc(F)cc2)CC1)NCC1(N2CCOCC2)CCCCC1	0	0	0	0	0
CCCCOc1ccc(C(=O)N/C(=C\c2cccc([N+](=O)[O-])c2)C(=O)OCCC)cc1	8.8	0	0	0	0
SMILES	MC4R barr agon	Myeloid diff MLP	Exocytosis inh	EBI2 antag	MC4R antagonist
COc1cc(NC(=O)CCc2nnc3ccc(N4CCCCC4)nn23)cc(OC)c1OC	0	+	0	0	0
CCc1nnc(NC(=O)CCC(=O)NC2CCCCCC2)s1	0	0	0	0	0
O=C(NCC(=O)N1CCN(Cc2c(F)cccc2Cl)CC1)c1cccs1	0	0	0	0	0
COc1ccc(Cl)cc1NC(=O)CN(C)C1CCCCC1	0	0	0	0	0
CCS(=O)(=O)c1ncc(Cl)c(C(=O)Nc2ccccc2OC)n1	0	?	0	79.4	0
Cc1ccc(S(=O)(=O)N(C)C[C@H]2OCCCC[C@@H](C)Oc3ccc(NC(=O)Cc4ccccc4)cc3C(=O)N([C@H](C)CO)C[C@@H]2C)cc1	0	0	0	0	0
CN1CCN(S(=O)(=O)NC[C@H]2O[C@@H](n3cnc4c(N)ncnc43)[C@H](O)[C@@H]2O)CC1	0	+	0	0	0
COC(=O)c1[nH]c2c(c1C)C(=O)CC(c1cc(OC)ccc1OC)C2 (stereo not drawn)	0	+	0	0	0
COc1ccc(OCCN2CCC(C(=O)NC(c3ccc(OC)cc3)c3ccccn3)CC2)cc1 (stereo not drawn)	0	0	0	0	0
Cc1cc(NC(=O)c2ccc(COc3ccccc3Cl)o2)no1	0	0	0	0	0
COc1cc(/C=C2\COC/C(=C\c3cc(OC)c(OC)c(OC)c3)C2=O)cc(OC)c1OC	0	?	0	45	0
C[C@@H]1CN([C@@H](C)CO)C(=O)c2cc(NS(=O)(=O)c3cccs3)ccc2O[C@H]1CN(C)Cc1ccc(C(F)(F)F)cc1	0	0	0	0	0
COc1ccc(/C=C(\C#N)C(=O)N2COCC2(C)C)cc1	0	0	56	0	0
CCCN1C(=O)c2cc(C(=O)Nc3ccccc3C)ccc2C1Nc1ccccc1C (stereo not drawn)	0	0	0	0	0
CC(C)C(=O)N(c1cc2sc(=O)oc2c2ccccc12)S(=O)(=O)c1cccs1	0	0	0	48.7	0
NNC(=O)c1csc(-c2cccc(C(F)(F)F)c2)n1	0	+	0	0	0
CCN(CC)C(=O)c1sc2nc(-c3cccs3)cc(-c3cccs3)c2c1N	0	+	0	0	0
CC(C)(C)C1=CC(=O)C(=O)C(C(C)(C)C)=C1	24.6	0	0	0	0
CCn1nc(C)c(/C=N/NC(=O)Cn2nnc(N)n2)c1C	0	+	0	0	0
Cc1ccc(C(=O)CCS(=O)(=O)c2ccc(Cl)cc2)cc1	0	+	0	0	0
CCN(CC)c1ccc(/C=N/N=C(c2ccccc2)c2ccccc2)c(O)c1	0	+	0	66	0
CC(C)c1nnc(NC(=O)C2CCN(S(=O)(=O)c3ccc(-n4cnnn4)cc3)CC2)s1	0	0	0	0	0
CSc1nc(/C=C2\C=Nc3ccccc32)c(O)n1C	0	0	0	0	0
COc1ccc(CCN(/C=C2\Sc3ccccc3C2=O)C(C)=O)cc1OC	0	+	0	0	0
Cc1ccc(F)c(S(=O)(=O)NC(=O)C2(C)CCN2C(=O)CCC2CCCC2)c1 (stereo not drawn)	0	0	0	0	0
SMILES	MC4R barr agon	Myeloid diff MLP	Exocytosis inh	EBI2 antag	MC4R antagonist
O=C1NC(=O)N(Cc2ccccc2)C1=O	0	+	0	0	0
O=C(c1[nH]nc2c1CCc1ccccc1-2)N1CCN(Cc2ccc3c(c2)OCO3)CC1	0	0	0	83	0
CCCCCCCCn1c2c(c(=N)c3ccccc31)CCC2	0	?	0	0	0
COc1cc(N=c2ssnc2Cl)c(OC)cc1Cl	0	0	99!	0	0
CCN1C(=O)/C(=C\C=C\c2ccccc2[N+](=O)[O-])SC1=S	0	?	0	0	0
S=C(NCc1ccccc1)C(=S)NCc1ccccc1	0	0	97	0	0
CC(=O)c1cccc(NC(=O)C2Cc3c(-c4ccco4)ccnc3O2)c1 (stereo not drawn)	0	0	0	0	0
Cc1ccc(-n2nnnc2SCC(=O)Nc2ccc3c(c2)OCCO3)cc1C	0	0	0	0	0
COCCCn1c(SCC(=O)NC2CCCC2)nnc1-c1cccs1	0	0	0	0	0
CCC/C=N/NC(=O)c1[nH]c2c([N+](=O)[O-])cccc2c1C	0	0	0	0	0
O=C(Nc1ccc(-c2cn3c(n2)SCC3)cc1)c1ccc2c(c1)OCO2	0	+	0	0	0

Source: PubChem (several laboratories)
